Data set [1] has as its target Protein-tyrosine kinase 6 (Homo sapiens) (UniProt Q13882). As to the kind of experiment: Binding affinity to wild-type human partial length BRK (L166 to T451 residues) expressed in bacterial expression system assessed as residual binding level at 1 uM by Kinomescan method relative to control. Summed up:
(§1)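 Single-concentration KINOMEscan (DiscoverX) binding screen at 1 μM against a panel of 468 purified kinases and mutants. The read-out is binding relative to control.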

Data set [2] concerns the target Cyclin-dependent kinase 9 (Homo sapiens) (UniProt P50750). As to the kind of experiment: Binding affinity to wild-type human full length CDK9 (M1 to F372 residues) expressed in bacterial expression system assessed as residual binding level at 1 uM by Kinomescan method relative to control. Summed up:
(§2)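 Single-concentration (1 μM) competition-binding screen run by KINOMEscan against a panel of 468 purified kinases and mutants. The read-out is the relative binding activity of the test compound to each kinase.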

For data set [3], the target named is Serine/threonine-protein kinase DCLK3 (Homo sapiens) (UniProt Q9C098). Kind of data set: Binding affinity to wild-type human partial length DCAMKL3 (E140 to V628 residues) expressed in bacterial expression system assessed as residual binding level at 1 uM by Kinomescan method relative to control. The method, boiled down:
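Kinome-wide competition binding screen against a panel of 468 purified kinases/mutants, with the test compound at a single concentration of 1 μM. Read-out is the relative binding activity of each kinase in the presence of compound.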

The target of data set [4] is Receptor tyrosine-protein kinase erbB-2 (Homo sapiens) (UniProt P04626). As to the kind of experiment: Binding affinity to wild-type human partial length ERBB2 (K646 to V1225 residues) expressed in mammalian expression system assessed as residual binding level at 1 uM by Kinomescan method relative to control.
The target in data set [5] is Rhodopsin kinase GRK1 (Homo sapiens) (UniProt Q15835). Kind of data set: Binding affinity to wild-type human full length GRK1 (M1 to S563 residues) expressed in mammalian expression system assessed as residual binding level at 1 uM by Kinomescan method relative to control. Summed up:
as §2

Data set [6] addresses Homeodomain-interacting protein kinase 3 (Homo sapiens) (UniProt Q9H422). Kind of data set: Binding affinity to wild-type human partial length HIPK3 (M153 to N562 residues) expressed in mammalian expression system assessed as residual binding level at 1 uM by Kinomescan method relative to control.
Data set [7] addresses Serine/threonine-protein kinase ICK (Homo sapiens) (UniProt Q9UPZ9). As to the kind of experiment: Binding affinity to wild-type human partial length ICK (M1 to P314 residues) expressed in mammalian expression system assessed as residual binding level at 1 uM by Kinomescan method relative to control.
Data set [8] relates to Mast/stem cell growth factor receptor Kit (Homo sapiens), P10721 [A829P]. As to the kind of experiment: Binding affinity to human partial length KIT A829P mutant (I571 to D952 residues) expressed in mammalian expression system assessed as residual binding level at 1 uM by Kinomescan method relative to control. The method, boiled down: (§3)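 Kinome-wide single-concentration binding screen (KINOMEscan) at 1 μM against a panel of 468 purified kinases and mutants. Read-out is relative binding of each kinase compared with control. Selectivity across the panel was summarised as an S(10) score.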

Data set [9] concerns Mast/stem cell growth factor receptor Kit (Homo sapiens), P10721 [V559D,T670I]. As to the kind of experiment: Binding affinity to human partial length KIT V559D/T670I double mutant (Y545 to D952 residues) expressed in bacterial expression system assessed as residual binding level at 1 uM by Kinomescan method relative to control. Summed up:
as §3

Data set [10] concerns the target Serine/threonine-protein kinase 26 (Homo sapiens) (UniProt Q9P289). Kind of data set: Binding affinity to wild-type human full length MST4 (M1 to P416 residues) expressed in mammalian expression system assessed as residual binding level at 1 uM by Kinomescan method relative to control. The method, boiled down: as §1
For data set [11], the system named is Proto-oncogene tyrosine-protein kinase receptor Ret (Homo sapiens), P07949 [M918T]. As to the kind of experiment: Binding affinity to human partial length RET M918T mutant (E713 to D1014 residues) expressed in bacterial expression system assessed as residual binding level at 1 uM by Kinomescan method relative to control. Summed up: as §3
Data set [12] has as its target Serine/threonine-protein kinase SIK1 (Homo sapiens) (UniProt P57059). Kind of data set: Binding affinity to wild-type human partial length SIK (M1 to Y304 residues) expressed in bacterial expression system assessed as residual binding level at 1 uM by Kinomescan method relative to control.
Data set [13] has as its target STE20-like serine/threonine-protein kinase (Homo sapiens) (UniProt Q9H2G2). As to the kind of experiment: Binding affinity to wild-type human partial length SLK (S14 to A307 residues) expressed in bacterial expression system assessed as residual binding level at 1 uM by Kinomescan method relative to control.
Data set [14] concerns the target Tyrosine-protein kinase receptor Tie-1 (Homo sapiens) (UniProt P35590). As to the kind of experiment: Binding affinity to wild-type human partial length TIE1 (T819 to A1138 residues) expressed in bacterial expression system assessed as residual binding level at 1 uM by Kinomescan method relative to control.
The target of data set [15] is Vascular endothelial growth factor receptor 2 (Homo sapiens) (UniProt P35968). As to the kind of experiment: Binding affinity to wild-type human partial length VEGFR2 (R787 to P1253 residues) expressed in mammalian expression system assessed as residual binding level at 1 uM by Kinomescan method relative to control. Summed up:
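KINOMEscan competition binding against a panel of 468 purified kinases/mutants, compound tested at 1 μM; readout is relative binding activity versus control.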

Data set [16] deals with Mast/stem cell growth factor receptor Kit (Homo sapiens, UniProt P10721). Kind of data set: Inhibition of TEL-fused c-KIT (unknown origin) expressed in mouse BA/F3 cells assessed as growth inhibition after 72 hrs by CellTiter-Glo or CCK-8 assay. It counts as cell-based. The method, boiled down:
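Parental BaF3 or IL-3-independent TEL-kinase BaF3 lines, made by retroviral infection and puromycin selection, grown in RPMI 1640 with 10% FBS. Cells seeded at 1–3 × 10^4 cells/mL with serial compound concentrations for 72 h. Viability read by CellTiter-Glo luminescence or CCK-8 absorbance at 450/655 nm and normalised to DMSO. GI50 obtained by triplicate testing with linear regression. Selectivity is the ratio of the two GI50 values.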

Data set [17] can be described thus: Apparent clearance in Sprague-Dawley rat at 1 mg/kg, iv. The format is ADME, organism-based. The settings on record: in vivo, read-out: CL(app) (converted).
A further data set has as its system NCI-H1703. Kind of data set: Cell cycle arrest in human NCI-H1703 cells assessed as accumulation at G0/G1 phase at 0.3 to 10 uM after 72 hrs in presence of PDGF-AA by propidium iodide/RNase staining-based flow cytometric analysis. It counts as functional. Summed up:
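Cells treated with compound or DMSO for the stated periods, fixed overnight in 70% cold ethanol at −20 °C, stained with PI/RNase buffer, then analysed by flow cytometry for cell-cycle distribution. For NCI-H1703 stimulation, PDGF AA was used at 100 ng/mL.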

Another data set has as its system EOL1. Kind of data set: Induction of apoptosis in human EOL-1 cells assessed as cleaved PARP expression level at 3 to 100 nM after 24 hrs by Western blot analysis. The format is functional, cell-based. Summed up: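 Cells exposed to compound or DMSO for the stated periods, then lysed and immunoblotted for PARP and caspase-3 cleavage, with β-actin as loading control. NCI-H1703 stimulation used PDGF AA at 100 ng/mL.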

Molecules are shown by their SMILES. Calls of active or inactive are those of the source. The rule behind the calls is not given here.

Chain of Tyrosine-protein kinase receptor Tie-1 (Homo sapiens) (P35590 whole entry, the tested form may be a part): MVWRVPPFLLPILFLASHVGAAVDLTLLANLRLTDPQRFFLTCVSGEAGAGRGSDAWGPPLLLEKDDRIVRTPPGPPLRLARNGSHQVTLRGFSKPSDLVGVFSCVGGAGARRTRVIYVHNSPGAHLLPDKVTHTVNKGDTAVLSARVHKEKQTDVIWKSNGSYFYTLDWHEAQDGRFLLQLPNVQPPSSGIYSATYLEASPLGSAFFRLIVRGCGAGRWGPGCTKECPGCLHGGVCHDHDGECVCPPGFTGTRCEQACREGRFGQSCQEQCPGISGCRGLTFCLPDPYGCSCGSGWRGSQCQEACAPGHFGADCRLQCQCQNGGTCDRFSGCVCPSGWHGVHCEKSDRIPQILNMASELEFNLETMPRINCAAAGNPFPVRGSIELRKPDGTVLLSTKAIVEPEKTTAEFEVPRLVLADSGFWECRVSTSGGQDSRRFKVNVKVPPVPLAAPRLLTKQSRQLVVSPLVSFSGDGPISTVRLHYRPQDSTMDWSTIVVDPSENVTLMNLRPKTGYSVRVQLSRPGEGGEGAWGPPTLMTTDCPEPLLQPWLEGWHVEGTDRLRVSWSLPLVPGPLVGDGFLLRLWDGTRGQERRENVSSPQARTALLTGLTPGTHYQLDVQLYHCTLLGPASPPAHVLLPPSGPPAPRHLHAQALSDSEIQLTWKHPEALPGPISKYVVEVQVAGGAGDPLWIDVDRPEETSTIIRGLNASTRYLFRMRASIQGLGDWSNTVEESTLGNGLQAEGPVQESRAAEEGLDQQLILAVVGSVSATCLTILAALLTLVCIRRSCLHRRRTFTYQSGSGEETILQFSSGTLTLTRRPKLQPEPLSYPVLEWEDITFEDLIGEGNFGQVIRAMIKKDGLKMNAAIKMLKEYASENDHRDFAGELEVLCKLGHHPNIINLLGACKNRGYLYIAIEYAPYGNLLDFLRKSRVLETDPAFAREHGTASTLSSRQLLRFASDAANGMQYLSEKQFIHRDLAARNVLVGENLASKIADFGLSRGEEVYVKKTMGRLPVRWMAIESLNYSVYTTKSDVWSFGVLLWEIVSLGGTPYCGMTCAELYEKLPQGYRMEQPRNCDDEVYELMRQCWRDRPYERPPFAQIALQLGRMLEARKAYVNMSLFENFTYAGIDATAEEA
Chain of Cyclin-dependent kinase 9 (Homo sapiens) (P50750 whole entry, the tested form may be a part): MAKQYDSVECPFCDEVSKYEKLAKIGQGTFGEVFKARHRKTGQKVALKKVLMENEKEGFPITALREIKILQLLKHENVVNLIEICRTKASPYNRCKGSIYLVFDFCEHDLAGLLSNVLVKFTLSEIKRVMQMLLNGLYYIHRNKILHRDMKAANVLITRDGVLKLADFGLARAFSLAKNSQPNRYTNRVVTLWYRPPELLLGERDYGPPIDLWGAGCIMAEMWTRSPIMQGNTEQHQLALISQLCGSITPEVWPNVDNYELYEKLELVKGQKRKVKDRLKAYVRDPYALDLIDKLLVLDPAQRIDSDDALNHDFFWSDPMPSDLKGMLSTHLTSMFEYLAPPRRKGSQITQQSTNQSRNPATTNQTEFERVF
Chain of Mast/stem cell growth factor receptor Kit (Homo sapiens), P10721 [A829P] (P10721 whole entry A829P, the tested form may be a part): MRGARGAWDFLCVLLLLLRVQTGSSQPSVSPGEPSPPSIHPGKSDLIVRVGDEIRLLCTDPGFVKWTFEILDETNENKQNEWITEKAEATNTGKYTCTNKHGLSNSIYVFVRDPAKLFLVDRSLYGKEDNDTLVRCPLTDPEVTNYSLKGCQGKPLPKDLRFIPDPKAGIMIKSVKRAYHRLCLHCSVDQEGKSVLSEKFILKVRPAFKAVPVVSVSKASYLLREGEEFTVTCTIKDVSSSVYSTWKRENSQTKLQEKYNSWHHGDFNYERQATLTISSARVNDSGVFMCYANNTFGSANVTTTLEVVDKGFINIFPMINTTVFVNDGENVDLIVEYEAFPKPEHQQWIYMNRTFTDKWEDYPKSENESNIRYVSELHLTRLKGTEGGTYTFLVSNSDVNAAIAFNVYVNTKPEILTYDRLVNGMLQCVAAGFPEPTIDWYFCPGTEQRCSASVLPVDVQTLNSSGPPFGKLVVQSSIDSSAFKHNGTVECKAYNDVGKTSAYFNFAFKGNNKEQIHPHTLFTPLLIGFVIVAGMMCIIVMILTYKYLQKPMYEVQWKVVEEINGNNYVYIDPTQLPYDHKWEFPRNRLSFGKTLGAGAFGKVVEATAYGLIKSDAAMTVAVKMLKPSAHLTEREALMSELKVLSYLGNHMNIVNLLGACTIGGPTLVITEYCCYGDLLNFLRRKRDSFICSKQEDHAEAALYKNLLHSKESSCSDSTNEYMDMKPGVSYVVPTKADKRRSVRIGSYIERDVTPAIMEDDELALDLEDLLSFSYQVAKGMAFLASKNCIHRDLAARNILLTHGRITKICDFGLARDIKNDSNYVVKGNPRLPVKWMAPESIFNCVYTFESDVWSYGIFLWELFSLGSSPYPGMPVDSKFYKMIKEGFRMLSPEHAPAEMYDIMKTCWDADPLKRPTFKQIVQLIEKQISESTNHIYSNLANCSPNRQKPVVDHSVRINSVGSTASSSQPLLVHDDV
Chain of Serine/threonine-protein kinase ICK (Homo sapiens) (Q9UPZ9 whole entry, the tested form may be a part): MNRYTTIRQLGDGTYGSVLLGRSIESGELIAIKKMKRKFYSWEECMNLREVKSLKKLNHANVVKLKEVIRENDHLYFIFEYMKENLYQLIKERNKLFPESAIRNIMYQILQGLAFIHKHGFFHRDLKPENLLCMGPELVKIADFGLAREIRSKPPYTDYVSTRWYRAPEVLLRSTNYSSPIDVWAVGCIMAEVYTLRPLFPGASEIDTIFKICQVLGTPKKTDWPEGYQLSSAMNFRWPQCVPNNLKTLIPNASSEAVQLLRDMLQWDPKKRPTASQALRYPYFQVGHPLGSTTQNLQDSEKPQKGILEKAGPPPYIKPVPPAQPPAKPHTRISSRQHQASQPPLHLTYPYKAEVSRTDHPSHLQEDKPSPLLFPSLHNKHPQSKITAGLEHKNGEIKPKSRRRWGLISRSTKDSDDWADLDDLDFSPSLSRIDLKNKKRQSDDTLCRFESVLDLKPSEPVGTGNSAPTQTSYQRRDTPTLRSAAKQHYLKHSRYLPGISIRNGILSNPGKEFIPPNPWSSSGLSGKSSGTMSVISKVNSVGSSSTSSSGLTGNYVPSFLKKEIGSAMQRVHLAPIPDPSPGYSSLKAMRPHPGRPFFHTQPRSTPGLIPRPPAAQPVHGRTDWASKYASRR
Chain of Serine/threonine-protein kinase 26 (Homo sapiens) (Q9P289 2-416 limits assumed): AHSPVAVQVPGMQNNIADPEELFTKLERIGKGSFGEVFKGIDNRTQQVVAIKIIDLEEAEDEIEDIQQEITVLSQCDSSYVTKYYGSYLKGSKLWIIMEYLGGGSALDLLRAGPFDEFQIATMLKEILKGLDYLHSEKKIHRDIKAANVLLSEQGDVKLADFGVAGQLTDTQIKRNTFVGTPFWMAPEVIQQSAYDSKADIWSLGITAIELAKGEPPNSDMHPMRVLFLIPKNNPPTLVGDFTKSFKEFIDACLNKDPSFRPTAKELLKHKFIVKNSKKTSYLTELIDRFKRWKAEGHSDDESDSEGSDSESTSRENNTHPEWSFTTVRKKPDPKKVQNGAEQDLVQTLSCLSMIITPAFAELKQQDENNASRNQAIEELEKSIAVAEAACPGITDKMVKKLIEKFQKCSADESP
Chain of Vascular endothelial growth factor receptor 2 (Homo sapiens) (P35968 whole entry, the tested form may be a part): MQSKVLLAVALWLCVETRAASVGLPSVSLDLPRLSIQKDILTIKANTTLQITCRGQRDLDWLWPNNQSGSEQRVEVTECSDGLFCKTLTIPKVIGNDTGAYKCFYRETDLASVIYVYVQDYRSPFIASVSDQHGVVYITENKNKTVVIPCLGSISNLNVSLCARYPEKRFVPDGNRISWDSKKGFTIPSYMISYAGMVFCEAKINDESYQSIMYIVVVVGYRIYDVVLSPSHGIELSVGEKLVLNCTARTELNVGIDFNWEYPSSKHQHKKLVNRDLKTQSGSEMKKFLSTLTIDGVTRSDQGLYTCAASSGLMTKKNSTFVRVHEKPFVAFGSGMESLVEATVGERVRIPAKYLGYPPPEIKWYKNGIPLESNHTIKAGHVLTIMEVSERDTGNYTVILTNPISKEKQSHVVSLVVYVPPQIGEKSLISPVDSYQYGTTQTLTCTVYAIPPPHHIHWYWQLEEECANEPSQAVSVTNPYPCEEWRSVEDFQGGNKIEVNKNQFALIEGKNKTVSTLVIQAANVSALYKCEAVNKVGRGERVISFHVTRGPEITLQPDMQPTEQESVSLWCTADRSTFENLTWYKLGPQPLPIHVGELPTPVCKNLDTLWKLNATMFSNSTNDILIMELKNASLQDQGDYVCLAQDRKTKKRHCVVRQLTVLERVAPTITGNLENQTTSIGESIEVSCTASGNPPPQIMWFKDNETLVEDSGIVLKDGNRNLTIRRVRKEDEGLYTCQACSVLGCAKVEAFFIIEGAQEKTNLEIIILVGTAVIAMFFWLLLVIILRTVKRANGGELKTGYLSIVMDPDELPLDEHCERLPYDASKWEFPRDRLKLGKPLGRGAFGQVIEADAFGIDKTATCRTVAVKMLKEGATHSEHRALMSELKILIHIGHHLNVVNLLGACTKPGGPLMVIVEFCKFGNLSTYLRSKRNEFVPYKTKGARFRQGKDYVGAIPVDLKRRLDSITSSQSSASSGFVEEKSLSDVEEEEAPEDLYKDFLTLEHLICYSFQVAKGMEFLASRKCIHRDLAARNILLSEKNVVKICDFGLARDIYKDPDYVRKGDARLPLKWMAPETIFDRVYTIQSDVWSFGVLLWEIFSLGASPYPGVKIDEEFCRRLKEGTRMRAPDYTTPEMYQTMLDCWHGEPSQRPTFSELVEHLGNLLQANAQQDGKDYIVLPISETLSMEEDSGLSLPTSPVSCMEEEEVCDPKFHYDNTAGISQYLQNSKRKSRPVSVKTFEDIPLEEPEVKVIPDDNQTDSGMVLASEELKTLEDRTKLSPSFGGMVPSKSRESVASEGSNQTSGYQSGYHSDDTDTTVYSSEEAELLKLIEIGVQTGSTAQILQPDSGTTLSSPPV

Turning to `Cc1ccc(NC(=O)c2ccc(CN(CCN(C)C)C(=O)c3cccnc3)cc2)cc1Nc1nccc(-c2cccnc2)n1`, the Activity in [1] amounted to 81%; in [2], 100%; in data set [3], 89%; in data set [4], 85%; in data set [5], 96%; in data set [6] it was 93%. For the same compound, the Activity was determined as 100% in [7]; 81% in data set [8]; 76% in [9]; 99% in [10]; 85% in data set [11]; 100% in data set [12]. The Activity in data set [13] worked out at 100%; in [14], 93%; in data set [15], 92%. Besides, in data set [16], the GI50 is more than 10 µM. Besides, the clearance in data set [17] was 32.7 mL/min/kg. Moreover, the result in the data set on NCI-H1703 and in the data set on EOL1 was Active.

These data come from ChEMBL document CHEMBL4229344 (Eur J Med Chem, 2018).
